Assay results published in ChEMBL document CHEMBL1140127, “Enantiomeric propanolamines as selective N-methyl-D-aspartate 2B receptor antagonists” (J Med Chem, 2008).
Activity calls are given as the source filed them.

Columns and labels:
Rattus norvegicus = assay: Effect on locomotor activity in Sprague-Dawley rat at 300 mg/kg, ip; assay type: functional, organism-based; set-up: dose 300 mg/kg
Method in brief: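 Sprague–Dawley rats, 100–200 g, habituated to the room for ≥30 min. Basal activity recorded for 1 h in infrared photobeam activity chambers. Animals then dosed ip and returned to the chamber for 2 h; total horizontal activity recorded. Daily controls were vehicle (negative) and 0.3 mg/kg MK-801 ip in saline (positive). ANOVA with Dunnett's post hoc test.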

[1] = biological target: Voltage-gated inwardly rectifying potassium channel KCNH2 (Homo sapiens, UniProt Q12809); assay: (§1) Displacement of [3H]astemizole from human ERG expressed in HEK293 cells
Voltage-gated inwardly rectifying potassium channel KCNH2, sequence (Q12809 whole entry): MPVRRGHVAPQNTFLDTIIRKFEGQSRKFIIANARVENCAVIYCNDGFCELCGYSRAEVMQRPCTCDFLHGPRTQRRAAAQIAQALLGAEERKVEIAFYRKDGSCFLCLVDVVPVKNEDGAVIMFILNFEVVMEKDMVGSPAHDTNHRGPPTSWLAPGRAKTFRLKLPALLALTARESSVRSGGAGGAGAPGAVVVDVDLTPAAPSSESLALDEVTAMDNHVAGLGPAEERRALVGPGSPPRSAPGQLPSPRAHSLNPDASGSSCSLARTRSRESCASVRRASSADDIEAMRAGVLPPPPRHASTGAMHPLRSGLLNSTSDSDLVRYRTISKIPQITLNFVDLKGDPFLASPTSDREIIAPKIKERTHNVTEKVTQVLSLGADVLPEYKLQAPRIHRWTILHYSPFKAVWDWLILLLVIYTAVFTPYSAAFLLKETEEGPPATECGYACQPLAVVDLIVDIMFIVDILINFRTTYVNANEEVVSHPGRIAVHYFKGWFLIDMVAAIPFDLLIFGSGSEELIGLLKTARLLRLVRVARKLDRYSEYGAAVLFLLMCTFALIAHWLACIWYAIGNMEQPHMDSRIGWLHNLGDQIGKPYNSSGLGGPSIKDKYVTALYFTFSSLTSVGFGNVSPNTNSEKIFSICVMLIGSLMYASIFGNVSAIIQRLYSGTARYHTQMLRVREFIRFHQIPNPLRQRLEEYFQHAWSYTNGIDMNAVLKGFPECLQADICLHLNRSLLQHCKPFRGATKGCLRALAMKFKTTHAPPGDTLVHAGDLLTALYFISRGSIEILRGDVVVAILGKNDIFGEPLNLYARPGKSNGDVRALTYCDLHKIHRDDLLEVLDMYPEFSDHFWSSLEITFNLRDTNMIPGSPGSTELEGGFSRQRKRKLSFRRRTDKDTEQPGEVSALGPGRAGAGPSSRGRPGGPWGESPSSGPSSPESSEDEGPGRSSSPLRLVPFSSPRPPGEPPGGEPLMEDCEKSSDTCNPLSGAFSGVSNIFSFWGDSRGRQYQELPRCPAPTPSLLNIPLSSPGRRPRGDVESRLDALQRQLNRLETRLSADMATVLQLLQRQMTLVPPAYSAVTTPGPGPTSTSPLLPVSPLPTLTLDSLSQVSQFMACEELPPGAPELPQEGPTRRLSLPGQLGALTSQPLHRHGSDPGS

hERG (KCNH2) = hERG (KCNH2) (Homo sapiens, UniProt Q12809); assay: as §1; details: human, HEK293 cells expressing human ERG, probe [3H]astemizole
hERG (KCNH2), sequence (Q12809 whole entry): as above

Plasma = assay: Half life in rat plasma at 30 mg/kg, ip by LC-MS/MS analysis; assay type: ADME, organism-based; set-up: dose 30 mg/kg, route intraperitoneal; details: in vivo
Method in brief: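 Fasted rats (n = 3 per dose) given 30 mg/kg ip in 2% dimethyl acetamide/98% 5% hydroxypropyl cyclodextrin. Plasma sampled at several time points up to 240 min and extracted with 5 volumes of cold acetonitrile. Parent compound measured by LC-MS/MS (MRM) against a standard curve to give plasma t1/2.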

Mus musculus = assay: Neuroprotective effect against middle cerebral artery occlusion-induced transient focal ischemia in C57BL/6 mouse at 30 mg/kg, ip administered 30 mins before occlusion; assay type: functional; details: route intraperitoneal
Method in brief: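 Male C57BL/6 mice, 3–5 months, under 2% isoflurane at 37 °C. Left MCA occluded with an intraluminal suture for 30 min, confirmed by laser Doppler flow below 20%. Injection ip (10 mL/kg) given 30 min before occlusion. After 24 h, brains cut into 2 mm sections and stained with 2% TTC; infarct volume thresholded and edema-corrected. Operator blinded; Mann–Whitney test.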

[2] = biological target: Glutamate NMDA receptor; Grin1/Grin2a (Rattus norvegicus) (UniProt P35439+Q00959); assay: Inhibition of rat recombinant NR1/NR2A receptor expressed in Xenopus oocytes assessed as inhibition of glutamate and glycine-induced evoked current at 3uM by two electrode voltage clamp method; assay type: cell-based; details: Oocyte
[3] = biological target: T1, Adrenergic receptor alpha-1 (Rattus norvegicus, UniProt P15823+P23944+P43140); assay: Displacement of [3H]prazosin from alpha1 adrenergic receptor in rat brain; assay type: tissue-based
T1 sequence (P15823 whole entry): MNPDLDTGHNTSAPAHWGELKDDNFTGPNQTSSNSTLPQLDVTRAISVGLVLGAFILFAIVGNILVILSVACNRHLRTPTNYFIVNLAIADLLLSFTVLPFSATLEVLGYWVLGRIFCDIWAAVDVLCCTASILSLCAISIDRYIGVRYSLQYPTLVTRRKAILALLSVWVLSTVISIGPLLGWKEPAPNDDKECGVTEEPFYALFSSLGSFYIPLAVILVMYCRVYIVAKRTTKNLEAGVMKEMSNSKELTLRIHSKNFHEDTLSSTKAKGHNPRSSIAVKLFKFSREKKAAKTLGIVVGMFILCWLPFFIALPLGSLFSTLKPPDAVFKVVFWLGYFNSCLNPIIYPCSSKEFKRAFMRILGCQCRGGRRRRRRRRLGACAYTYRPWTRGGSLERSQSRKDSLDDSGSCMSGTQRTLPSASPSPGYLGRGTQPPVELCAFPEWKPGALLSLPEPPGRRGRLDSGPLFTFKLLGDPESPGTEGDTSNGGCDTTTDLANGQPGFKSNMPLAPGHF
T1 sequence (P23944 whole entry): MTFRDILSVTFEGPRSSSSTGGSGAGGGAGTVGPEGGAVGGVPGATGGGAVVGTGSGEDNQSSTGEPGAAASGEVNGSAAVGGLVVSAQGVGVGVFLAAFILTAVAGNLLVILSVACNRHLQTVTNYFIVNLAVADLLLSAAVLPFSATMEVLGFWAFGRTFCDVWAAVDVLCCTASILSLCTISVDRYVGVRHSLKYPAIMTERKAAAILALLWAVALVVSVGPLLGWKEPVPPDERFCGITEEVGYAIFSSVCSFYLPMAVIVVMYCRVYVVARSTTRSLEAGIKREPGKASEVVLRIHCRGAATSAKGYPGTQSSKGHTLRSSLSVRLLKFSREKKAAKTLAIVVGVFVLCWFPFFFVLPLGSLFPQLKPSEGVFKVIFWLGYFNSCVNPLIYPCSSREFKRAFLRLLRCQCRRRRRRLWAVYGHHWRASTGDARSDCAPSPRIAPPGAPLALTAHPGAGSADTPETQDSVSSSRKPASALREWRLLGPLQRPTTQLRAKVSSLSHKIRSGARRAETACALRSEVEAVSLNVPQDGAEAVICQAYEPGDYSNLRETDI
T1 sequence (P43140 whole entry): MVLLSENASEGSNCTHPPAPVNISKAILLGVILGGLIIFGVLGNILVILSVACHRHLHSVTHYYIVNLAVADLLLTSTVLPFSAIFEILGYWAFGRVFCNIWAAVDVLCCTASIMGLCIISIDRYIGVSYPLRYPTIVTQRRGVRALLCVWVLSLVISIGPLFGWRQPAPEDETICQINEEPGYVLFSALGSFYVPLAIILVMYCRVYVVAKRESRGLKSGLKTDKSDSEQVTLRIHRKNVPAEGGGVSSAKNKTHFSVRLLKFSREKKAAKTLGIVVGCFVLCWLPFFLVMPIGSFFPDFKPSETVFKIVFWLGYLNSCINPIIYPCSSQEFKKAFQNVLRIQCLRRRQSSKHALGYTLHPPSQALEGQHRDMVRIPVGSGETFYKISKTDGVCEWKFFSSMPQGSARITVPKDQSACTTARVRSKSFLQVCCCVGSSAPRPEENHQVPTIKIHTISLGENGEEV
Method in brief: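 Rat brain membranes; displacement of [3H]-prazosin at 4–6 concentrations, each point in duplicate. IC50 from displacement curves fitted by nonlinear least-squares regression.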

[4] = biological target: Glutamate receptor ionotropic, kainate 2 (Rattus norvegicus) (UniProt P42260); assay: Inhibition of rat recombinant GluR6 expressed in Xenopus oocytes assessed as inhibition of domoate-induced evoked current at 3 uM by two electrode voltage clamp method; assay type: cell-based; details: Oocyte
Glutamate receptor ionotropic, kainate 2 (Rattus norvegicus), sequence (P42260 whole entry): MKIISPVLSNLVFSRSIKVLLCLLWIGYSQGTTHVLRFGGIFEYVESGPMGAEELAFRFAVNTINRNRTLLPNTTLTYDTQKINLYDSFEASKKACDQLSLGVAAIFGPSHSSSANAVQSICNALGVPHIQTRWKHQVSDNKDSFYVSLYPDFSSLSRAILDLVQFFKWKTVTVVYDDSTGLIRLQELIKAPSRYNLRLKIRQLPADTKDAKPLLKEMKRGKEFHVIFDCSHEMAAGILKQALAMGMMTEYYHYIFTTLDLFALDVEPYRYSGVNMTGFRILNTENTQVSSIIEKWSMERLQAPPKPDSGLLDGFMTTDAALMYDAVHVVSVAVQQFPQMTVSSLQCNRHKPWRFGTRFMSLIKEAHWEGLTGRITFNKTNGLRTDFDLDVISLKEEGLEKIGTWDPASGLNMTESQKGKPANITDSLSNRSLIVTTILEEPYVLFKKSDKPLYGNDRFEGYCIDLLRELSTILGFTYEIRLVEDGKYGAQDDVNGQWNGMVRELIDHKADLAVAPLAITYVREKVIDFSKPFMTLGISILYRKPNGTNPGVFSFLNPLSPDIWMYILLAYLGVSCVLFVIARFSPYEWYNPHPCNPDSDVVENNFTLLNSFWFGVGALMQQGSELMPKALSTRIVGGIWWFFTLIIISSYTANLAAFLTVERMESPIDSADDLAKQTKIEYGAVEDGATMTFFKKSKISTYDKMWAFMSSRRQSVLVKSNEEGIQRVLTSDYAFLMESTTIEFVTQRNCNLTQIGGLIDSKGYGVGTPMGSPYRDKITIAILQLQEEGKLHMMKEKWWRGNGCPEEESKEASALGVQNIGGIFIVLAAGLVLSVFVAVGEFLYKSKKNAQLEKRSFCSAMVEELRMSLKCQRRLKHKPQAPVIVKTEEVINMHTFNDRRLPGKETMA
Method in brief: (§2)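 Xenopus oocytes injected with 5–10 ng rat receptor cRNA and kept in Barth's solution at 18 °C. Two-electrode voltage clamp at −40 mV and 23 °C, 2–7 days after injection, in 90 NaCl/1 KCl/10 HEPES/0.5 BaCl2 mM at pH 7.3 or 7.6. Agonists: 50 μM kainate for GluR3, GluR4 and GluR2/3; 3 nM domoate for GluR6; 100 μM AMPA for GluR6/KA1. Current expressed as % of control; paired t test.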

[5] = biological target: Glutamate receptor ionotropic, kainate 2 (Rattus norvegicus) (UniProt P42260); assay: Inhibition of rat recombinant GluR6/KA1 expressed in Xenopus oocytes assessed as inhibition of AMPA-induced evoked current at 3 uM by two electrode voltage clamp method; assay type: cell-based; details: Oocyte; method in brief: as §2

CS(=O)(=O)Nc1ccc(OC[C@@H](O)CNCCc2ccc(Cl)c(Cl)c2)cc1 was tested, and the Activity (Rattus norvegicus) was “inactive”, the IC50 [1] was 730 nM and the IC20 (hERG (KCNH2)) was greater than 174 nM. The t1/2 (Plasma) was 1.1 h, the Activity (Mus musculus) was greater than 30% and the Activity [2] was “inactive”. For the same compound, the IC50 [3] was 2400 nM, the Activity [4] was “inactive” and the Activity [5] was “inactive”.
